# Compound activity from PubChem BioAssay.
# Sampled rows, rich in hits. Any-hit rate of the full collection: about 1.9%.
# LMPTP block = blocks human LMPTP phosphatase; recombinant LMPTP-A, OMFP fluorogenic substrate, fluorescence intensity; 360,000 compounds, 0.22% hits; P24666; inhibition, % at 20 µM;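 active means compounds that cut the enzyme signal by at least half of the control window in the single-dose screen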;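 further: plate controls were DMSO wells with enzyme plus substrate for no effect and substrate without enzyme for full effect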
# Target sequence (P24666 whole entry, looked up): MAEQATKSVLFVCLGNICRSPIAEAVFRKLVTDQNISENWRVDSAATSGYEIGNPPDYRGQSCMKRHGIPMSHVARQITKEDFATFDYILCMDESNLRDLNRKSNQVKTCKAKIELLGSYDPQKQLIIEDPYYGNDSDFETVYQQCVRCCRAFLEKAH
#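 Test system: LMPTP-A phosphatase enzyme. Amount: LMPTP-A at 0.625 nM final in the reaction. Reagent: OMFP substrate, 400 µM final. Times: 50 min at room temperature. Signal: endpoint fluorescence intensity from OMFP dephosphorylation. Read-out basis: % inhibition. Benchmarks: no-enzyme and uninhibited controls.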
# STEP inh = blocks human striatal-enriched tyrosine phosphatase | 360,000 compounds, 0.25% hits | P54829 | inhibition, % at 20 µM | recombinant STEP, OMFP fluorogenic substrate, fluorescence;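 active means inhibition at 20 µM, scaled per plate between control wells, above about 37%, limit read from the data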;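 further: 0% = DMSO with enzyme and substrate and 100% = substrate only without enzyme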
#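 Material: STEP (striatal-enriched tyrosine phosphatase) enzyme, cell-free | Medium: 50 mM Bis-Tris pH 6.0 with 2.5 mM DTT and 0.005% Tween 20 | Read-out: Percent inhibition scaled to no-enzyme and uninhibited-enzyme controls, plate-pattern corrected | Signal: Fluorescence read at 480 nm ex / 540 nm em | Times: 20 min reaction, room temperature, in the dark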
# CSN inh = CSN deneddylation inhibition; Purified CSN, SCF-Nedd8-OG deneddylation, fluorescence polarization; inhibition, % at 12.5 µM; Q92905; 360,000 compounds, 0.38% hits;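 active means pattern-corrected inhibition above about 35%, with an unprinted fluorescence ratio check between 0.5 and 1.5, limit read from the data, passing the limit was not always enough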;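 further: 0% = enzyme with substrate and 100% = substrate without enzyme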
# Target sequence (Q92905 whole entry, looked up, one chain of several): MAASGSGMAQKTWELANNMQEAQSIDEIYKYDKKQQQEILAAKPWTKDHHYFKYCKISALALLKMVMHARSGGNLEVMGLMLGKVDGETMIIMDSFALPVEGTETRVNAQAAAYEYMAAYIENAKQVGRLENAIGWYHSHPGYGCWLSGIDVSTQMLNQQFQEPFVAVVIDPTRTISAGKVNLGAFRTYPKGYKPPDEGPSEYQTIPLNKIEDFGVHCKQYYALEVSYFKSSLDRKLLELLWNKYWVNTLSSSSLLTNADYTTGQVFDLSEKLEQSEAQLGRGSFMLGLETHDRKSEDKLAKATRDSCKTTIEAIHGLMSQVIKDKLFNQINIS
#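 Assay system: purified human Csn5 enzyme expressed in HEK293T cells; Input: 0.24 nM Csn5 enzyme, final concentration; Reagent: 10 nM SCFSkp2-Nedd8OG; Compound dosing: 12.5 µM single point; Times: reaction 90 min, room temperature; Technique: fluorescence polarization readout.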
# Scp-1 inhibitor = inhibitors of human Scp-1 phosphatase; Recombinant Scp1, phosphopeptide, malachite green phosphate absorbance; inhibition, % at 20 µM; 340,000 compounds, 0.88% hits;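 active means inhibition above about 50% at 20 µM, limit read from the data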;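 further: plate controls were DMSO wells with enzyme for no effect and wells lacking enzyme for full effect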
#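 Test system – truncated SCP-1 phosphatase (76-261aa) · Reagent – Phosphorylated 17-residue peptide substrate · Incubation – 45 min room-temperature reaction, 5 min colour, 30 min stabiliser · Detection – colorimetric phosphate reagent with accelerator and stabiliser, absorbance at 630 nm · Measure – % inhibition at 20 µM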
# DNMT1 inh = inhibitors of human DNMT1; P26358; DNMT1 molecular beacon, Hinp1I cleavage, fluorescence; inhibition (reported as % activation of signal), % at 10 µM; 360,000 compounds, 0.83% hits; AID 588458; in the data active means inhibition above about 50%
# SUMO1 PPI mod = modulators of human SUMO1-mediated protein-protein interactions; inhibition, % at 20 µM; P63165; AID 602429; SUMO1 binding to a labelled peptide, TR-FRET, 1 h; 360,000 compounds, 0.33% hits; in the data active means inhibition above about 37%
# Target sequence (P63165 whole entry, looked up): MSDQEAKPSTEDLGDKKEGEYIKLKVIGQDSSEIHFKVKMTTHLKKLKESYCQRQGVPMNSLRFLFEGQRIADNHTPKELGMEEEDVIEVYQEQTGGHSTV
# Scp1 confirm = Scp-1 (human) inhibition, single-dose confirmed; inhibition, % at 20 µM; 2,500 compounds, 61% hits; recombinant SCP-1 catalytic domain, phosphate release, malachite green absorbance; AID 540281; shares compounds with Scp-1 inhibitor;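 further: plate controls were DMSO with enzyme for no effect and buffer wells lacking enzyme for full effect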
# MG interference = counter-screen for Scp-1 inhibitors: colorimetric interference; shares compounds with Scp-1 inhibitor; Colorimetric interference counterscreen, malachite green absorbance 630 nm; apparent inhibition (interference), % at 20 µM; 2,500 tested, under 10 active;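 further: compounds added after enzyme reaction finished so only phosphate colour detection is probed; plate controls were DMSO wells with completed Scp-1 reaction for no effect and substrate wells lacking enzyme for full effect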
# Scp1 DSF = binds human Scp-1, shifting its melting temperature. thermal shift relative to vanadate control, % at 40 µM. AID 540329. 1,500 compounds, 25% hits. shares compounds with Scp-1 inhibitor. Recombinant SCP1, Sypro Orange thermal shift Tm;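 active means substances whose mean melting-temperature shift, as a percentage of the reference inhibitor's shift, reaches about 5.3%, limit read from the data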;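 further: 0% = Tm of DMSO wells and 100% = Tm with sodium orthovanadate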
# * hit, by the source's call; nt = not tested or not shown.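 How the source made its calls, unless noted: active means inhibition of at least 30% at 20 µM; inactive means the rest.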
SMILES,LMPTP block,STEP inh,CSN inh,Scp-1 inhibitor,DNMT1 inh,SUMO1 PPI mod,Scp1 confirm,MG interference,Scp1 DSF
CCC(C)N(CC(=O)Nc1cccc(C)c1C)C(=O)CCl (stereo not drawn),-1,-2,-5,-4,3,4,nt,nt,nt
O=C(O)Cn1cnc2c(=S)nc[nH]c21,0,-2,3,-3,1,3,nt,nt,nt
COc1ccc(NC(=O)N(C)C[C@H]2Oc3ccc(NC(=O)Cc4ccccc4)cc3C(=O)N([C@H](C)CO)C[C@@H]2C)cc1,0,0,4,2,1,5,nt,nt,nt
CN=c1nc(-c2ccccc2)n(-c2ccccc2)s1,-1,-1,-2,76*,0,3,29,-7,nt
C=CCn1c(C)c(/C=C/c2cc[n+](C)cc2)c2ccccc21,5,-13,140,10,14,-150,nt,nt,nt
COc1cc2c(C#CCO)c(-c3ccc(C#N)cc3)oc(=O)c2cc1OC,4,25,19,67*,-28,62*,33*,6,5
O=C(Nc1ccc2c(c1)OCCO2)C1CCCN1C(=O)Nc1ccc(F)cc1 (stereo not drawn),-1,1,1,-7,1,-4,nt,nt,nt
Cc1cc(-c2ccccc2)nc(N(C)NC(=O)c2ccc(Cl)cc2)c1S(C)(=O)=O,3,2,-4,-8,3,-2,nt,nt,nt
CCCOc1ccc(C2C(C(=O)c3ccco3)=C(O)C(=O)N2CCCn2ccnc2)cc1OC (stereo not drawn),-2,2,3,nt,-3,-5,nt,nt,nt
O=C(N/N=C/c1ccccc1[N+](=O)[O-])c1ccc2c(c1)OCCO2,0,2,0,-9,-1,-39,nt,nt,nt
Cc1cccc(NC(=O)Cn2nnc(-c3ccc(CN4CCCC4)cc3)n2)c1C,1,-2,6,-2,1,17,nt,nt,nt
O=C(O)C1CC=CCC1C(=O)N1CCc2ccccc21 (stereo not drawn),1,5,0,52*,33,-2,49*,0,0
Cc1cccc(NC(=O)c2nc[nH]c2C(=O)NC[C@H](C)O)c1,0,-1,-1,nt,1,-2,nt,nt,nt
Nc1cc([N+](=O)[O-])ccc1N1C(=O)CCCC1=O,2,4,4,64*,16,-8,49*,-8,-16
CCC(C)(C)n1nnnc1C(c1ccc(C)cc1)N(Cc1ccco1)Cc1cccs1 (stereo not drawn),3,5,7,107*,0,-1,-10,-11,nt
COc1ccccc1NC(=O)Cn1cncc1-c1ccc([N+](=O)[O-])cc1,0,-1,4,0,-11,-22,nt,nt,nt
CCc1oc2ccccc2c1C(=O)CCN1CCCCC1,-1,1,-1,57*,3,-1,14,-2,nt
CC(=O)c1ccc(NC(=O)CCc2nc3sc4c(c3c(=O)[nH]2)CCCC4)cc1,8,4,14,52*,17,-1,65*,-21,0
Cc1ccc2c(c1)NC(=O)C(CC(=O)Nc1ccc(CN3CCC(C)CC3)cc1)O2 (stereo not drawn),1,-4,-4,52*,-2,-2,-13,-7,nt
N=C1/C(=C\c2ccc(OC(=O)c3ccc(F)cc3)cc2)C(=O)N=C2SC(N3CCOCC3)=NN12,1,2,3,66*,8,-3,56*,-2,1
CC(NC(=O)C1CCCN1S(=O)(=O)c1cccc2nsnc12)c1ccccc1 (stereo not drawn),-3,-2,-1,10,1,-32,nt,nt,nt
CCOc1ccccc1NC(=O)C(NCCc1ccc(OC)cc1)c1ccccc1 (stereo not drawn),3,1,2,7,0,-6,nt,nt,nt
O=C(CCC(=O)N1CCN(S(=O)(=O)c2ccccc2)CC1)c1ccc(Br)cc1,1,0,-2,-3,-1,-3,nt,nt,nt
CCOC(=O)/C=C1\CN(C(C)c2ccccc2)S(=O)(=O)c2ccccc21 (stereo not drawn),1,2,3,84*,3,-3,46*,-18,-20
COc1ccc(CCN2C(=O)COc3ccccc3C2C(=O)Nc2ccc3c(c2)OCCO3)cc1OC (stereo not drawn),0,nt,-1,nt,nt,-4,nt,nt,nt
SMILES,LMPTP block,STEP inh,CSN inh,Scp-1 inhibitor,DNMT1 inh,SUMO1 PPI mod,Scp1 confirm,MG interference,Scp1 DSF
O=C1C=C(O)c2cccc(O)c2C1=O,4,2,9,50*,-4,0,43*,-5,12*
O=C(Nc1ccc(F)cc1)Nc1nnc(-c2ccncc2)s1,22,0,17,-6,2,3,nt,nt,nt
CCN(CC)S(=O)(=O)c1ccc(O)c(C(=O)OCC(=O)N2CCCC2)c1,-1,5,1,53*,4,3,-7,-11,nt
COc1ccccc1CNC(=O)C(C)c1ccc([N+](=O)[O-])cc1 (stereo not drawn),1,-1,0,-6,-1,-11,nt,nt,nt
O=C(CSc1ncnc2sc3c(c12)CCC3)N1CCOCC1,6,14,-1,54*,27,13,56*,-10,1
O=C(CSc1nnc(COc2ccccc2)n1Cc1ccco1)NCc1ccco1,5,2,13,88*,32,5,67*,-11,-13
Cc1ccc2nc(SCC(=O)Nc3ccc(Br)cc3)nc(=O)n2c1,0,2,-2,60*,-3,-2,-24,-19,nt
CN(/N=C/c1ccncc1)C1=NCCN1,-2,1,-3,85*,-1,-4,-3,-11,nt
Fc1ccccc1Sc1ccccc1CNC1=NCCN1,-1,-3,-1,97*,0,2,84*,-15,-14
CCOc1cc(C2C3=C(CC(C)(C)CC3=O)N(CCOC)C3=C2C(=O)CC(C)(C)C3)ccc1OC,-1,-1,0,54*,0,-2,-2,-6,nt
Nc1ccc2nc(SCC(=O)Nc3ccc(N4CCOCC4)c(Cl)c3)sc2c1,0,-3,3,97*,-10,4,-1,-5,nt
O=C(CSc1nnc2scc(-c3ccccc3)n12)Nc1nsc(-c2ccccc2)n1,8,7,32,71*,17,4,74*,-8,-19
CCC1(c2ccccc2)NC(=O)N(CC(=O)N(C)CC(=O)Nc2cccc(OC)c2)C1=O (stereo not drawn),-2,-2,-5,-4,-2,6,nt,nt,nt
